Measurements published in ChEMBL document CHEMBL4371043, “Dynamic Generation of G-Quadruplex DNA Ligands by Target-Guided Combinatorial Chemistry on a Magnetic Nanoplatform” (J Med Chem, 2019).
The source made the active and inactive calls. The calls are words filed in the database; no cut-off is given here.

Assays:
Quadruplex DNA [1] = assay: Binding affinity to 6-FAM/TAMRA labeled cMYC G-quadruplex DNA (unknown origin) in potassium cacodylate buffer assessed as change in melting temperature at 1 uM at pH 7.4 by FRET-Based DNA melting assay; format: nucleic-acid assay
Method in brief: (§1)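 FRET melting: FAM/TAMRA dual-labelled oligos (G4: TG4AG3TG4AG3TG4A2G2; duplex: CA5T5GCA5T5G) annealed at 400 nM in 60 mM potassium cacodylate pH 7.4 (95 °C 5 min, cool 0.1 °C/min). Melting run on 200 nM oligo ± 1 μM ligand; excitation 480 nm, emission 530 nm, 37–95 °C, 30 reads per °C. ΔTm versus ligand-free DNA.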

dsDNA [2] = assay: Binding affinity to 6-FAM/TAMRA labeled double stranded DNA (unknown origin) in potassium cacodylate buffer assessed as change in melting temperature at 1 uM at pH 7.4 by FRET-Based DNA melting assay; format: nucleic-acid assay; method in brief: as §1
A549 = assay: Cytotoxicity against human A549 cells assessed as reduction in cell viability after 24 hrs by XTT assay; format: functional, cell-based; details: A549, 24 h
Method in brief: (§2)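 XTT viability: HeLa (DMEM), A549 (Ham's F12K) or NKE (glutamine-supplemented RPMI 1640), all with 10% FBS, 37 °C, 5% CO2; 10^4–10^5 cells/well exposed to 0–50 μM compound for 24 h, in triplicate. XTT/PMS added 2 h at 37 °C; absorbance 450 nm; viability as percent of untreated control.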

dsDNA [3] = assay: Binding affinity to double stranded DNA (unknown origin) in tris-KCL buffer by fluorimetric titration assay; format: nucleic-acid assay
Method in brief: (§3)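 Fluorimetric titration: unlabelled pre-folded G4 (TG4AG3TG4AG3TG4A2G2) or duplex (CA5T5GCA5T5G) DNA added stepwise to 0.25 μM ligand in filtered, degassed 100 mM Tris·KCl pH 7.4; 25 °C, 1 cm quartz cuvette, excitation 300 nm. Apparent Kd from fitting emission intensity against [DNA] to a one-site Hill equation.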

[4] = Cytotoxicity against human NKE cells assessed as reduction in cell viability after 24 hrs by XTT assay; format: cell-based; method in brief: as §2
Quadruplex DNA [5] = assay: Binding affinity to cMYC G-quadruplex DNA G to A mutant promoter sequence (unknown origin) transfected in human Hela cells assessed as reduction in c-MYC promoter-linked expression at 1 to 1.5 uM incubated for 36 hrs by dual-luciferase reporter gene assay relative to control; format: cell-based
Method in brief: (§4)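 Dual luciferase in HeLa: 0.2 μg c-MYC Del4 firefly reporter (wild-type or G-to-A mutant G-rich region) co-transfected with 30 ng pRL-TK Renilla control, Lipofectamine 2000, serum-free DMEM; after 8 h switched to complete medium with ligand at 1 or 1.5 μM. Lysed at 36 h; firefly activity normalised to Renilla.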

dsDNA [6] = assay: Binding affinity to double stranded DNA (unknown origin) assessed as reduction in fluorescence intensity at 0.25 uM by fluorimetric titration relative to control; format: nucleic-acid assay; method in brief: as §3
Quadruplex DNA [7] = assay: Displacement thiazole orange from cMYC G-quadruplex DNA (unknown origin) in tris-KCL buffer after 30 mins by FID assay; format: nucleic-acid assay
Method in brief: (§5)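 Thiazole orange displacement: pre-folded G4 or duplex DNA (0.25 μM) with TO (0.50 μM) in 100 mM Tris–KCl pH 7.4, 30 min rt; compound added stepwise, 3 min equilibration each, spectra excited at 501 nm. Percent TO displaced = 100 − (FA×100/FA0) from emission area; DC50 read from displacement-versus-concentration plot.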

dsDNA [8] = assay: Displacement thiazole orange from double stranded DNA (unknown origin) in tris-KCL buffer after 30 mins by FID assay; format: nucleic-acid assay; method in brief: as §5
Quadruplex DNA [9] = assay: Binding affinity to cMYC G-quadruplex DNA (unknown origin) assessed as reduction in fluorescence intensity at 0.25 uM by fluorimetric titration relative to control; format: nucleic-acid assay; method in brief: as §3
Quadruplex DNA [10] = assay: Binding affinity to cMYC G-quadruplex DNA (unknown origin) in tris-KCL buffer by fluorimetric titration assay; format: nucleic-acid assay; method in brief: as §3
HeLa [11] = assay: Cytotoxicity against human HeLa cells assessed as reduction in cell viability after 24 hrs by XTT assay; format: functional, cell-based; method in brief: as §2
Quadruplex DNA [12] = assay: Binding affinity to cMYC G-quadruplex DNA G to A mutant promoter sequence (unknown origin) transfected in human Hela cells assessed as reduction in c-MYC promoter-linked expression at 1.5 uM incubated for 36 hrs by dual-luciferase reporter gene assay relative to control; format: cell-based; details: in the assay text read “wild-type promoter sequence” for “G to A mutant promoter sequence”; method in brief: as §4
Quadruplex DNA [13] = assay: Binding affinity to 6-FAM/TAMRA labeled cMYC G-quadruplex DNA (unknown origin) in potassium cacodylate buffer assessed as change in melting temperature at 1 uM at pH 7.4 in presence of 1 to 200 equiv calf thymus DNA by FRET-Based DNA melting assay; format: nucleic-acid assay
Method in brief: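 Competition FRET melting: 0.2 μM FAM/TAMRA-labelled c-MYC G4 oligo with 1 μM ligand plus unlabelled calf-thymus duplex DNA at 1–200 equivalents of G4; ΔTm followed (excitation 480 nm, emission 530 nm, 37–95 °C ramp).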

Quadruplex DNA [14] = assay: Effect on native parallel topology of cMYC G-quadruplex DNA (unknown origin) assessed as formation of positive band at 260 nm up to 10 equiv concentration by CD spectroscopy; format: nucleic-acid assay
Quadruplex DNA [15] = assay: Effect on native parallel topology of cMYC G-quadruplex DNA (unknown origin) assessed as formation of negative band at 240 nm up to 10 equiv concentration by CD spectroscopy; format: nucleic-acid assay
Quadruplex DNA [16] = assay: Binding affinity to wild type cMYC G-quadruplex DNA promoter sequence (unknown origin) transfected in human Hela cells assessed as reduction in c-MYC promoter-linked expression at 1.5 uM incubated for 36 hrs by dual-luciferase reporter gene assay relative to control; format: cell-based; method in brief: as §4
dsDNA [17] = assay: Binding affinity to double stranded DNA (unknown origin) assessed as increase in emission intensity at 0.25 uM by fluorimetric titration relative to control; format: nucleic-acid assay; method in brief: as §3
Quadruplex DNA [18] = assay: Binding affinity to cMYC G-quadruplex DNA (unknown origin) assessed as induction of red shift at 0.25 uM in presence of increasing concentration of DNA by fluorimetric titration relative to control; format: nucleic-acid assay; method in brief: as §3
Quadruplex DNA [19] = assay: Binding affinity to wild type cMYC G-quadruplex DNA promoter sequence (unknown origin) transfected in human Hela cells assessed as reduction in c-MYC promoter-linked expression at 1 uM incubated for 36 hrs by dual-luciferase reporter gene assay relative to control; format: cell-based; method in brief: as §4
Quadruplex DNA [20] = assay: Binding affinity to cMYC G-quadruplex DNA (unknown origin) assessed as increase in emission intensity at 0.25 uM in presence of increasing concentration of DNA by fluorimetric titration relative to control; format: nucleic-acid assay; method in brief: as §3
Quadruplex DNA [21] = assay: Binding affinity to cMYC G-quadruplex DNA in human HeLa cells assessed as reduction in cMYC protein expression at 1.5 uM after 24 hrs by Western blot analysis relative to control; format: cell-based
Method in brief: (§6)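 Western blot, HeLa: 24 h ligand exposure at 1.0, 1.5 or 2.0 μM; lysis in 20 mM Tris/100 mM NaCl/1 mM EDTA/0.5% Triton X-100, protein by Folin-Lowry; 70 μg on 12% SDS-PAGE, nitrocellulose, 4% BSA block; rabbit anti-c-MYC and mouse anti-GAPDH overnight at 4 °C, HRP secondaries 2 h; bands quantified densitometrically.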

[22] = Drug level in human HeLa cell nucleus at 0.5 uM measured after overnight incubation by NucRed647-staining based confocal microscopy; format: ADME, subcellular
Method in brief: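 Confocal: HeLa on coverslips treated overnight with 0.5 μM ligand, fixed 12 min in 1:1 acetone/methanol at −20 °C, nuclei stained with NucRed 647 Live 10 min in the dark; ligand localisation imaged by confocal laser scanning.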

Quadruplex DNA [23] = assay: Binding affinity to cMYC G-quadruplex DNA in human HeLa cells assessed as reduction in cMYC protein expression at 1 uM after 24 hrs by Western blot analysis relative to control; format: cell-based; method in brief: as §6
Quadruplex DNA [24] = assay: Binding affinity to cMYC G-quadruplex DNA in human HeLa cells assessed as induction of DNA damage by measuring increase in gammaH2AX foci at 1 to 2 uM measured after overnight incubation by alexafluor-647-based flow cytometry; format: cell-based
Method in brief: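 γH2AX flow cytometry: HeLa treated overnight with 1 or 2 μM ligand, trypsinised, fixed in 1% paraformaldehyde 30 min rt, permeabilised with 0.03% saponin 20 min, then stained 3 h with Alexa Fluor 647 anti-γH2AX (1:100 in PBS + 0.1% FBS).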

HeLa [25] = assay: Effect on GAPDH protein expression in human HeLa cells at 1 to 2 uM after 24 hrs by Western blot analysis relative to control; format: ADME, cell-based; method in brief: as §6
Quadruplex DNA [26] = assay: Binding affinity to cMYC G-quadruplex DNA in human HeLa cells assessed as reduction in cMYC protein expression after 24 hrs by Western blot analysis; format: cell-based; method in brief: as §6
Quadruplex DNA [27] = assay: Binding affinity to cMYC G-quadruplex DNA in human HeLa cells assessed as reduction in cMYC protein expression at 2 uM after 24 hrs by Western blot analysis relative to control; format: cell-based; method in brief: as §6

SMILES	ΔTm (Quadruplex DNA [1])	ΔTm (dsDNA [2])	DC50 (Quadruplex DNA [7])	DC50 (dsDNA [8])	Kd (Quadruplex DNA [10])	IC50 (A549)	IC50 [4]	IC50 (HeLa [11])	other results
COc1ccc(-c2ccc3c(c2)c2cc(CNc4ccc(C#CCN(C)C)cc4)ccc2n3CCCN(C)C)cc1	5 °C	3.79 °C	–	–	–	–	–	–	–
COc1ccc(-c2ccc3c(c2)c2cc(CNC4CC4)ccc2n3CCCN(C)C)cc1	3.5 °C	1.1 °C	–	–	–	–	–	–	–
C#CCNCc1ccc2c(c1)c1cc(-c3ccc(OC)cc3)ccc1n2CCCN(C)C	11.8 °C	8.5 °C	> 25 µM	> 30 µM	7.17 µM	> 25 µM	> 50 µM	11500 nM	Kd (dsDNA [3]): 7.03 µM; Activity (Quadruplex DNA [5]): inactive; fold change (FC) (dsDNA [6]): 1.5; fold change (FC) (Quadruplex DNA [9]): 1.5
COc1ccc(-c2ccc3c(c2)c2cc(CNc4ccc([N+](=O)[O-])cc4)ccc2n3CCCN(C)C)cc1	3.4 °C	2.4 °C	–	–	–	–	–	–	–
CCCCNCc1ccc2c(c1)c1cc(-c3ccc(OC)cc3)ccc1n2CCCN(C)C	13.6 °C	9.5 °C	8.01 µM	> 30 µM	5.72 µM	4.3 µM	> 50 µM	2000 nM	Kd (dsDNA [3]): 6.63 µM; inhibition (Quadruplex DNA [12]): 14%
COc1ccc(-c2ccc3c(c2)c2cc(CNc4nccs4)ccc2n3CCCN(C)C)cc1	3.2 °C	1.15 °C	–	–	–	–	–	–	–
COc1ccc(-c2ccc3c(c2)c2cc(CNc4ccc(OCCCN(C)C)cc4)ccc2n3CCCN(C)C)cc1	23.4 °C	0.58 °C	2.25 µM	> 30 µM	1.08 µM	6.4 µM	> 50 µM	2500 nM	Activity (Quadruplex DNA [13]): Active; Activity (Quadruplex DNA [14]): inactive; Activity (Quadruplex DNA [15]): inactive; inhibition (Quadruplex DNA [16]): 45%; Activity (dsDNA [17]): inactive; Activity (Quadruplex DNA [18]): Active; inhibition (Quadruplex DNA [19]): 31%; fold change (FC) (Quadruplex DNA [20]): 4.4; Activity (Quadruplex DNA [5]): inactive; inhibition (Quadruplex DNA [21]): 57%; Drug uptake [22]: Active; inhibition (Quadruplex DNA [23]): 27%; Activity (Quadruplex DNA [24]): Active; Activity (HeLa [25]): Non-Toxic; inhibition (Quadruplex DNA [26]): Dose-dependent effect; inhibition (Quadruplex DNA [27]): 65%

Continued, in another order:

ΔTm (Quadruplex DNA [1])	ΔTm (dsDNA [2])	DC50 (Quadruplex DNA [7])	DC50 (dsDNA [8])	Kd (Quadruplex DNA [10])	SMILES	IC50 (A549)	IC50 [4]	IC50 (HeLa [11])	other results
5.3 °C	7.2 °C	–	–	–	COc1ccc(-c2ccc3c(c2)c2cc(CNCCCN(C)C)ccc2n3CCCN(C)C)cc1	–	–	–	–
0.7 °C	1.9 °C	–	–	–	COc1ccc(-c2ccc3c(c2)c2cc(CNc4ccc(O)cc4)ccc2n3CCCN(C)C)cc1	–	–	–	–
3.3 °C	0.44 °C	–	–	–	COc1ccc(-c2ccc3c(c2)c2cc(CNc4ccc(Br)cc4C)ccc2n3CCCN(C)C)cc1	–	–	–	–
